Measured values: ChEMBL document CHEMBL1629590, “Variety of antiprion compounds discovered through an in silico screen based on cellular-form prion protein structure: Correlation between antiprion activity and binding affinity” (Antimicrob Agents Chemother, 2009)

What was measured:
[1] = molecular target: Major prion protein (Mus musculus) (UniProt P04925); assay: Antiprion activity against mouse recombinant PrP expressed in Fukuoka-1 stain infected mouse GT1-7 cells assessed as remaining PrP-res level at 10 uM after 72 hrs by Western blotting relative to control; assay type: cell-based
Major prion protein (Mus musculus), sequence (P04925 whole entry): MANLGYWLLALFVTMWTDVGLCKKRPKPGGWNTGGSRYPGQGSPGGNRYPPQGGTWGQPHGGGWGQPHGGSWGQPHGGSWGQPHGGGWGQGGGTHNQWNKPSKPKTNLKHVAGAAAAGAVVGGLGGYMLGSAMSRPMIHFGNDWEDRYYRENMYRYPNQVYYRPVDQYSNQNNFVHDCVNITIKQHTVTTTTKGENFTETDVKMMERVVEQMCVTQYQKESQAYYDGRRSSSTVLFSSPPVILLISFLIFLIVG
In short: (§1)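 GT+FK cells (GT1-7 neuronal line persistently infected with Fukuoka-1 agent) in DMEM/10% FBS, 37°C, 5% CO2; 1.5 × 10⁵ cells/well, dosed 15 h after plating with compound from fresh 10 mM DMSO stock (vehicle 0.1%) for 72 h. Lysates in Triton X-100/deoxycholate buffer adjusted to 2 mg/ml protein; PrP^Sc by Western blot with M-20 antibody, densitometry versus solvent control; effective if <70% of control; ≥2 independent experiments.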

[2] = molecular target: Major prion protein (Mus musculus) (UniProt P04925); assay: Antiprion activity against mouse recombinant PrP expressed in Fukuoka-1 stain infected mouse GT1-7 cells at 10 uM after 72 hrs by Western blotting; assay type: cell-based; in short: as §1
Major prion protein = Major prion protein (Mus musculus, UniProt P04925); assay: Binding affinity to mouse recombinant PrP (121-231) after 10 mins by surface plasmon resonance assay
Major prion protein, sequence (P04925 whole entry): as above
In short: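 Recombinant mouse PrP(121-231) immobilized on CM5 chip; compounds at various concentrations injected in HEPES-buffered saline (pH 7.4) with 0.1% P20 and 5% DMSO, 1 min at 30 μl/min, then buffer alone for 10 min. Blank-chip corrected; Kd fitted from concentration dependence of sensorgram response.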

[3] = Solubility of the compound; assay type: physicochemical

SMILES	Activity [1] [%]	further results
O=C(Cc1coc2cc3c(cc12)CCC3)N1CCc2ccccc21	63.7	
O=C(CSc1nc2ccccc2[nH]1)NC1CCCc2ccccc21 (stereo not drawn)	64.9	
Cc1cc2cc3c(cc2nc1SCCN1CCCCC1)OCCO3	47.4	Activity [2]: < 70%; Kd (Major prion protein; read-out: Kd): 50.8 µM
O=C(CSc1ncnc2sc3c(c12)CCC3)NCC1CCCO1 (stereo not drawn)		Kd (Major prion protein): Not Active
CC1CCCCN1CC(=O)Nc1sc2c(c1C#N)CCCCC2 (stereo not drawn)	58.8	Kd (Major prion protein; read-out: Kd): 21.9 µM
O=C(Cc1c[nH]c2ccccc12)NC1CCc2ccccc2C1 (stereo not drawn)	55.3	Kd (Major prion protein; read-out: Kd): 48.6 µM
Cc1cccc(NC(=O)N2CCCC2C(=O)NC2CCCC2)c1 (stereo not drawn)	63.2	
Cc1ccc(NC(=O)CN2C(=O)NC3(CCc4ccccc43)C2=O)cc1 (stereo not drawn)	150	
CCC(C)C(NC(=O)c1ccccc1)C(=O)N1CCc2ccccc21 (stereo not drawn)	36.8	Activity [2]: < 70%; Kd (Major prion protein; read-out: Kd): 51.2 µM
CC1Cc2ccccc2N1C(=O)COc1ncnc2sccc12 (stereo not drawn)	67.4	
O=C(COc1ncnc2ccccc12)NC1CCCc2ccccc21 (stereo not drawn)	53	
CC(=O)N(Cc1ccccc1)Cc1cc2cccc(C)c2n2nnnc12		Kd (Major prion protein): Not Active
C=CCNC(=O)NC(=O)CSc1nc2ccccc2n1CC(C)C		Kd (Major prion protein): Not Active
O=C(NCc1ccccn1)C1CC2c3ccccc3C1c1ccccc12 (stereo not drawn)	54.7	solubility [3]: Insoluble
O=C(CN1C(=O)NC2(CCCc3ccccc32)C1=O)N1CCCCC1 (stereo not drawn)	67.1	
O=C(CN1C(=O)COc2ccccc21)N1CCCc2ccccc21	57.5	
O=C(COC(=O)c1c2c(nc3ccccc13)CCC2)NC1CCCC1	62.9	
N#Cc1c(NC(=O)c2cc3c(s2)CCCC3)sc2c1CCCC2	66.9	
CC1CCCCC1NC(=O)COc1ncnc2sc3c(c12)CCC3 (stereo not drawn)	68.8	
Cc1ccc2c(c1)c1c(n2CC(O)CN2CCCCC2)C(=O)CCC1 (stereo not drawn)	51.3	
Cc1cccc2cc3c(N)c(C(=O)NC4CCCC4)sc3nc12	41.9	Activity [2]: < 70%; Kd (Major prion protein; read-out: Kd): 86.1 µM
CCCCNc1nc2ccccc2n1CC(=O)N1CCc2ccccc21	37.3	Activity [2]: < 70%; Kd (Major prion protein; read-out: Kd): 20 µM
CN1/C(=C/C(=O)Nc2cccs2)c2ccccc2CC1(C)C	57.4	
O=C(CCc1nc2ccccc2c(=O)[nH]1)NC1CCCc2ccccc21 (stereo not drawn)	65	
CCCc1nc2ccccc2n1CC(=O)N1CCCc2ccccc21	67.2	
O=C1c2cccc3cccc(c23)N1CC(=O)N1CC2CCC1C2 (stereo not drawn)	65	
Cc1cccc2cc(C#N)c(N3CCCN(C(=O)C4CCC4)CC3)nc12	50.6	
